Assay results: ChEMBL document CHEMBL1926574, “Synthesis and biological evaluation of a new series of 1,2,4-triazolo[1,5-a]-1,3,5-triazines as human A(2A) adenosine receptor antagonists with improved water solubility” (J Med Chem, 2011)
pIC50, pKi: −log10 of the molar value.

Assays:
[1] = target: T1, Adenosine receptor A1 (Homo sapiens) (UniProt P30542); assay: Displacement of [3H]DPCPX from human adenosine A1 receptor expressed in HEK293 cells at 10 uM by scintillation counting; format: cell-based
T1 sequence (whole entry): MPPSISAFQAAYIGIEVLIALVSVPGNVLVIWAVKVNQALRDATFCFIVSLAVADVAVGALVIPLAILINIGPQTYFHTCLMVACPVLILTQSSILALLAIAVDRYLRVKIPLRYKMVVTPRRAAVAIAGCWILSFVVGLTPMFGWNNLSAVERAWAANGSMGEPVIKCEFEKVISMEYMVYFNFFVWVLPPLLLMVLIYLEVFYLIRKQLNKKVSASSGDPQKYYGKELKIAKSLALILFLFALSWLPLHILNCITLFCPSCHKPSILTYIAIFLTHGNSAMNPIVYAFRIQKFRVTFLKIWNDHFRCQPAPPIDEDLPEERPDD

Adenosine receptor A2a = Adenosine receptor A2a (Homo sapiens, UniProt P29274); assay: Displacement of [3H]ZM241385 from human adenosine A2A receptor expressed in HEK293 cells by scintillation counting; format: cell-based
Chain of Adenosine receptor A2a (P29274 whole entry): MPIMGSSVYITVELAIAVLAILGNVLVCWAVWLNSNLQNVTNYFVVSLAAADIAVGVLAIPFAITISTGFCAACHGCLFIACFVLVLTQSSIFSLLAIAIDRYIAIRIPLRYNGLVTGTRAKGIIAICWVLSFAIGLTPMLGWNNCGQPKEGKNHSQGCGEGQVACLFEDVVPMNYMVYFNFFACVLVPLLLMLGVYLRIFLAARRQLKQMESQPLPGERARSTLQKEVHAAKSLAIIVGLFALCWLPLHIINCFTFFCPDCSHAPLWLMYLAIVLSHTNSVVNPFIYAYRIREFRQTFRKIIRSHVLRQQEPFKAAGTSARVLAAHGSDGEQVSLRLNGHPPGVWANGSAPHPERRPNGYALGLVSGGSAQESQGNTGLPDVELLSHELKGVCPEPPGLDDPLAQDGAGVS

[2] = target: T2, Adenosine receptor A3 (Homo sapiens) (UniProt P0DMS8); assay: Displacement of [I125]I-AB-MECA from human adenosine A3 receptor expressed in CHO cells at 10 uM by scintillation counting; format: cell-based
T2 sequence (whole entry): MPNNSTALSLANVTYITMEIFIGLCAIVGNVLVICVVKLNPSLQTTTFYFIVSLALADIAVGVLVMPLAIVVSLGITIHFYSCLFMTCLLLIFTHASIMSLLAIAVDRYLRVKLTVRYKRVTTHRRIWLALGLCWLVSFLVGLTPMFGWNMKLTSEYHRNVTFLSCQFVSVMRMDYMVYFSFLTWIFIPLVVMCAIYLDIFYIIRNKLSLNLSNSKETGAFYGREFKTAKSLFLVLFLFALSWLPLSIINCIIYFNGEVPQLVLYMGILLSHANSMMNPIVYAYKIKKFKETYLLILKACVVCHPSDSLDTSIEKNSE

Adenosine receptor A2b = target: T3, Adenosine receptor A2b (Homo sapiens, UniProt P29275); assay: Antagonist activity at human recombinant adenosine A2B receptor expressed in CHO cells assessed as inhibition of NECA-stimulated adenylyl cyclase activity; format: functional, cell-based
T3 sequence (P29275 whole entry): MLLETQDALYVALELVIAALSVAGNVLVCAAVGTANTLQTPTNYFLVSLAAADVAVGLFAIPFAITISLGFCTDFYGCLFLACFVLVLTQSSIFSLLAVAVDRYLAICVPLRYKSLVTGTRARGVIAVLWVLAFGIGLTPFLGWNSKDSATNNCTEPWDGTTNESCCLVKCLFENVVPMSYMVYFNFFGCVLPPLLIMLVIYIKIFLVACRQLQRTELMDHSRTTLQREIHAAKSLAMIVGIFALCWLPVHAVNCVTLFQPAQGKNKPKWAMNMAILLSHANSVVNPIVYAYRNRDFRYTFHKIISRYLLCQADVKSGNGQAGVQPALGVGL
In short: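 Membranes from CHO cells stably expressing the hA2B receptor were incubated 20 min with about 150,000 cpm [α-32P]ATP, without EGTA and NaCl. The read-out was antagonist concentration-dependent inhibition of NECA-stimulated adenylyl cyclase. IC50 was calculated with the Hill equation.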

Adenosine receptor A1 = target: T4, Adenosine receptor A1 (Homo sapiens, UniProt P30542); assay: Displacement of [3H]DPCPX from human adenosine A1 receptor expressed in HEK293 cells by scintillation counting; format: cell-based
T4 sequence (P30542 whole entry): T1 sequence (whole entry)

Homo sapiens [3] = organism: Homo sapiens; assay: Selectivity ratio of Ki for human adenosine A1 receptor to Ki for human adenosine A2A receptor
Homo sapiens [4] = organism: Homo sapiens; assay: Selectivity ratio of Ki for human adenosine A3 receptor to Ki for human adenosine A2A receptor
Adenosine receptor A3 = target: T5, Adenosine receptor A3 (Homo sapiens, UniProt P0DMS8); assay: Displacement of [I125]I-AB-MECA from human adenosine A3 receptor expressed in CHO cells by scintillation counting; format: cell-based
T5 sequence (P0DMS8 whole entry): T2 sequence (whole entry)

[5] = target: T6, Adenosine receptor A2b (Homo sapiens) (UniProt P29275); assay: Antagonist activity at human adenosine A2B receptor; format: functional
T6 sequence (whole entry): T3 sequence (P29275 whole entry)

[6] = target: T2, Adenosine receptor A3 (Homo sapiens); assay: Antagonist activity at human adenosine A3 receptor; format: functional
[7] = target: T7, Adenosine receptor A1 (Rattus norvegicus) (UniProt P25099); assay: Antagonist activity at rat adenosine A1 receptor; format: functional
T7 sequence (whole entry): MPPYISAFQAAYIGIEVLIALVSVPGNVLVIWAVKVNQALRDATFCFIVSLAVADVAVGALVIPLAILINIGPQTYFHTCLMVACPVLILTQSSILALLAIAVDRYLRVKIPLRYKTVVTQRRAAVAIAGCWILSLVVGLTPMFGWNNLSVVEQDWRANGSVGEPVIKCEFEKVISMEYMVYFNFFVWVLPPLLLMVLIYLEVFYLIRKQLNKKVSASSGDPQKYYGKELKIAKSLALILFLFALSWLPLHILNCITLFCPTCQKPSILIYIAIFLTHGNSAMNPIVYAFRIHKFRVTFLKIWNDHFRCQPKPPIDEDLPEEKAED

Antagonist potency (inhibitory concentration) [5] | Antagonist potency [6] | INH [7] | SMILES | Activity [1] | pKi (Adenosine receptor A2a) | Activity [2] | pIC50 (Adenosine receptor A2b) | pKi (Adenosine receptor A1) | Ratio Ki (Homo sapiens [3]) | Ratio Ki (Homo sapiens [4]) | pKi (Adenosine receptor A3)
– | – | – | O=C(Nc1nc(Oc2ccccc2)nc2nc(-c3ccco3)nn12)c1ccccc1 | 26.2% | 6.00 | 32.3% | < 5.00 | – | – | – | –
– | – | – | COC(=O)CCC(=O)N1CCN(c2nc(N)n3nc(-c4ccco4)nc3n2)CC1 | 19.4% | 7.18 | 37.2% | < 4.00 | – | – | – | –
– | – | – | O=C(Nc1nc(O)nc2nc(-c3ccco3)nn12)c1ccccc1 | 34.4% | 5.76 | 75.9% | < 4.00 | – | – | – | –
– | – | – | CC(C)(C)OC(=O)NCCCCCNc1nc(N)n2nc(-c3ccco3)nc2n1 | – | 7.35 | 68.6% | < 5.00 | 6.02 | 21.5 | – | –
– | – | – | Nc1nc(N2CCN(Cc3cccc(Cl)c3)CC2)nc2nc(-c3ccco3)nn12 | – | 7.29 | 52.7% | < 4.52 | 5.82 | 29 | 200 | –
– | – | – | Nc1nc(N2CCN(C(=O)c3cccc4ccccc34)CC2)nc2nc(-c3ccco3)nn12 | 4.9% | 5.11 | 31.1% | < 4.00 | – | – | – | –
– | – | – | Nc1nc(N2CCN(Cc3ccccc3)CC2)nc2nc(-c3ccco3)nn12 | – | 7.69 | 71.9% | < 4.52 | 6.01 | 47.5 | – | –
– | – | – | CC(C)(C)OC(=O)NCCNc1nc(N)n2nc(-c3ccco3)nc2n1 | – | 7.39 | – | < 5.00 | 5.43 | 91 | 36 | 5.83
– | – | – | Nc1nc(N2CCNCC2)nc2nc(-c3ccco3)nn12 | 28.6% | 6.82 | 29.9% | < 4.52 | – | – | – | –
3420 nM | 489 nM | 2.72 µM | Nc1nc(Oc2ccccc2)nc2nc(-c3ccco3)nn12 | – | – | – | – | – | – | – | –
– | – | – | Nc1nc(O)nc2nc(-c3ccco3)nn12 | – | 6.70 | 43.9% | < 5.00 | 5.51 | 15.5 | 50 | –
– | – | 3.3 µM | Nc1nc(N2CCN3C[C@@H](COc4cccc(F)c4)CC[C@H]3C2)nc2nc(-c3ccco3)nn12 | – | – | – | – | – | – | – | –
– | – | – | CC(C)(C)OC(=O)NCCCNc1nc(N)n2nc(-c3ccco3)nc2n1 | – | 7.41 | 77.3% | 4.69 | 6.46 | 9 | – | –
– | – | – | Nc1nc(N2CCN(C(=O)c3ccccc3)CC2)nc2nc(-c3ccco3)nn12 | 27.7% | 6.46 | 22.6% | < 4.00 | – | – | – | –
– | – | – | NCCNc1nc(N)n2nc(-c3ccco3)nc2n1 | 35.8% | 6.25 | 30.8% | < 4.00 | – | – | – | –
– | – | – | Nc1nc(N2CCN(C(=O)C(c3ccccc3)c3ccccc3)CC2)nc2nc(-c3ccco3)nn12 | – | 7.03 | 40.6% | < 4.00 | 5.13 | 80 | – | –
– | – | – | NCCCNc1nc(N)n2nc(-c3ccco3)nc2n1 | 44.3% | 6.57 | 40.5% | < 4.52 | – | – | – | –
– | – | – | NCCNc1nc(NCCN)n2nc(-c3ccco3)nc2n1 | 10.7% | 4.42 | 17.7% | < 4.00 | – | 0.3 | – | –
– | – | – | CC(C)(C)OC(=O)NCCOCCOCCNc1nc(N)n2nc(-c3ccco3)nc2n1 | – | 7.75 | 74% | < 5.00 | 5.80 | 89 | – | –
